Source: PubChem BioAssay AID624467 (The Scripps Research Institute Molecular Screening Center, 2012)
Values joined by “and” are separate entries in the source; they are usually repeats but may differ in a detail not shown here. Identical values can stand only once. Among all 360,000 compounds or so, about 3,600 (1%) were called active.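 The calls were made as follows: active = activation above the mean activation of all test compounds in the run plus 3 SD (cut at about 38% in these data); inactive = the rest.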 Many of the other results were omitted from the sample, so actives are more common in it than they were.

Biological target: Trace amine-associated receptor 1 (Homo sapiens) (UniProt Q96RJ0)
Assay: activators of TAAR1 calcium mobilization – Fluo-8 calcium fluorescence, CHO RD-HGA16 cells, primary screen (AID 624467)
Conditions: CHO RD-HGA16 TAAR1, Fluo-8 calcium fluorescence; at 3 µM; hits give high values; vehicle wells 0%, saturating PEA agonist 100%
Outline: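 Test system: RD-HGA16 (CHO) cells co-expressing Gα16 and hTAAR1 | Doses: Single dose, 3 µM | Schedule: 17-24 h seeding, 75 min 37 °C dye, 30 min RT | Evaluation: % activation from peak over basal fluorescence ratio, DMSO-to-PEA scaled | Technique: Kinetic Fluo-8 calcium fluorescence | Benchmarks: Low control DMSO, high control PEA (EC100)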

Sequence of Trace amine-associated receptor 1 (Homo sapiens) (Q96RJ0 whole entry, looked up): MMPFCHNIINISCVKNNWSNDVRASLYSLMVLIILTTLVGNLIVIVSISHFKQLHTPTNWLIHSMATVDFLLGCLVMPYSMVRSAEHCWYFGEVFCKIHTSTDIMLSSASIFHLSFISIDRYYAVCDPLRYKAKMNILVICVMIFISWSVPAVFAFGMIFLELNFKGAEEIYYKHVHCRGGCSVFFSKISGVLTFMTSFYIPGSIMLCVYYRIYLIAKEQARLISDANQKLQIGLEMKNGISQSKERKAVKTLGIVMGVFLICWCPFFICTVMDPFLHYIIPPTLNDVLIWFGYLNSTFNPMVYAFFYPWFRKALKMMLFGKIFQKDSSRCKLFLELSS

activation, inactive:
CCOC(=O)c1cc2c(=O)[nH]c(C(Cl)(Cl)Cl)nc2o1 2.83%, CC(C)N(Cc1nnc(-c2ccccc2Br)o1)C(=O)c1cc(Cl)nc2ccccc12 4.53%, Cn1c(=O)c(=O)n(C)c2cc(S(=O)(=O)NCCN3CCN(c4ccccc4F)CC3)ccc21 -1.59%, C=CCN=C1NC(c2ccccc2)C(C(=O)OC)=C(C)N1Cc1ccc(C(F)(F)F)cc1 (stereo not given) 26.7%, CCOc1ccc(/C=C(/NC(=O)c2ccccc2)C(=O)NCCC(=O)O)cc1 5.67%, CCCCCCCCN1C(=O)[C@@H](CC(=O)NCc2ccccc2)C[C@@]2(C(=O)OC)C1=C[C@H](C(C)(C)C)O[C@@H]2C -0.96%, COC(=O)c1ccc2nc(-c3cccc(Br)c3)c(Cc3ccccc3C(F)(F)F)n2c1 4.12%, Cc1ccc2c(c1)N(S(=O)(=O)c1cc(-c3cc(C)no3)ccc1C)CCO2 0.2%, COc1ccc(-n2cc(CNC3CCOCC3)c(-c3cccc(F)c3)n2)cc1 7.84%, COc1cc(NC(=O)c2cncc(-c3ccc(C#N)cc3)c2)cc(C(=O)Nc2cccc(C(F)(F)F)c2)c1 7.65% and 3.81%, CCC(CC)NC(=O)CSc1nnc(-c2c[nH]c3ccccc23)o1 3.45%, CCC(C)NC(=O)/C=C/c1ccc(S(=O)(=O)NCc2ccco2)cc1 (stereo not given) 0.26%, CC1CCN(c2c(NCc3ccc(C(=O)NCc4ccccc4)cc3)c(=O)c2=O)CC1 0.05%, CC1(C(=O)NS(=O)(=O)c2cccc(F)c2)CCN1C(=O)c1cccc2ccccc12 (stereo not given) -0.17%, CCCCN1C(=O)C(C)=C(C)C1OCCc1ccc(OC)c(OC)c1 (stereo not given) 2.56%, COc1ccc(Nc2ncc(F)c(N3CCOCC3)n2)cc1 6.99%, CCOC(=O)/C=C/c1ccccc1O 0.06%, NC1=NC(c2ccc([N+](=O)[O-])cc2)N(c2ccc(F)cc2)C(N)=N1 (stereo not given) 2.32%, C=CCNC(=O)COc1coc(CN2CCN(Cc3ccccc3)CC2)cc1=O 2.55%, CN(C(=O)c1cccc(NC(=O)C2CCN(C(=O)OC(C)(C)C)CC2)c1)C1CCC1 12.7%, CC[C@H](C)[C@H]1CNC(=O)C(=O)N1CC1CCN(CCc2ccc(OC)c(OC)c2)CC1 -0.17%, COC(=O)[C@]12C[C@H](CC(=O)NCCc3ccccc3OC)C(=O)N(Cc3ccccc3)C1=C[C@H](C(C)C)O[C@@H]2C1CC1 30.4%, CCS(=O)(=O)N1CCN(C(=O)c2cccs2)CC1 3.03%, CCOC(=O)C1CSCCS(=O)(=O)N1Cc1ccc(Cl)cc1 (stereo not given) 1.13%, CCCNC(=O)CCc1c(C)nc2c(c(C)nn2-c2ccccc2)c1C 1.73%, COc1cccc(NC(=O)Nc2nnc(N3CCCCC3C)s2)c1 (stereo not given) 0.7%, COc1cc(NC(=O)CN2C(=O)NC(C)(c3ccc(OC(F)F)cc3)C2=O)cc(OC)c1OC (stereo not given) 5.76%, CCCOc1ccc(N2C(=O)CC(N(CCc3ccc(S(N)(=O)=O)cc3)C(C)=O)C2=O)cc1 (stereo not given) 1.5%, COC(=O)C1=C(C)N(Cc2ccccc2C(F)(F)F)C(=NCc2ccc(OC)cc2)NC1c1cccc(C(F)(F)F)c1 (stereo not given) 9.5%, O=C(Nc1ccccc1)c1ccc2nsnc2c1 -0.47%, COc1ccc(C2c3ccc(O)cc3Oc3ncn(CCCO)c(=N)c32)cc1OC (stereo not given) 0.73%, CCOc1ccccc1C(=O)N1CCC[C@@H]1C(=O)N1CCC[C@H]1C(=O)NCc1ccccc1 -0.21%, Cc1ccc(NC(=O)CN2CCc3ccccc3C2)cc1C 9.67%, CCc1ccc(-c2nn(-c3ccccc3C)cc2C(=O)N2CCN(C3CCS(=O)(=O)C3)CC2)cc1 (stereo not given) 1.27%, O=C(COc1ccc(Br)cc1F)NC1CCN(Cc2ccccc2)CC1 7.63%, O=C(NCC1CCN(Cc2ccccc2Cl)CC1)Nc1cccc(Cl)c1 2.1%, Cn1cnnc1SCc1nnc(-c2ccccc2Br)o1 11.2%, CCn1cc(CN2CCCC(CNS(=O)(=O)Cc3ccccc3)C2)cn1 (stereo not given) 0.93%, Cc1ccc(C)c(CN2CCC(CNC(=O)Nc3ccc(C)c(F)c3)CC2)c1 2.76%, O=C(NC1CC1)C1=C[C@H](c2c[nH]c3ccccc23)C[C@H](OCc2ccc(CO)cc2)O1 5.4%, COC(=O)c1ccc(CN2C(=O)[C@]3(OCCC=C[C@H]3C)c3c(Br)cccc32)cc1 2.59%, Cc1ccc(Cl)c(OCC(=O)N2CCc3ccccc3C2)c1 0.5%, COc1ccccc1CNS(=O)(=O)c1c(C)[nH]c(C)c1C(=O)N1CCCCC1 0.59%, S=C(NN=C1CCN(Cc2ccccc2)CC1)NC1CCCCC1 1.76%, Cc1cccc(NC(=O)CN2C(=O)CNC2=O)c1 6.24%, Cc1cc2cc3c(N)[nH]nc3nc2cc1C 2.1%, CCC(c1nnnn1C1CCCC1)N(Cc1cccs1)Cc1cc2cccc(C)c2[nH]c1=O (stereo not given) 2.02%, CCOC(=O)N1CCN(C(=O)C[C@H]2C[C@@]3(C(=O)OC)C(=C[C@H](C4CCCC4)O[C@@H]3C)N(Cc3ccccc3)C2=O)CC1 -1.14%, Oc1ccccc1CNc1ncc(Br)cc1Br 4.29%, C[C@H]1CN([C@@H](C)CO)S(=O)(=O)c2ccc(Br)cc2O[C@H]1CN(C)C(=O)c1cnccn1 1.33%, CC(C)C(=O)Nc1ccc2c(c1)oc1ccccc12 6.67%, CC(=O)N(CC(O)CO)c1c(I)c(C(=O)NCC(O)CO)c(I)c(C(=O)NCC(O)CO)c1I (stereo not given) 0.12%, Cc1cc2oc(=O)cc(-c3ccccc3)c2c(C)c1-c1ccc(OC(F)(F)F)cc1 2.46%, O=C(NC1CCCC1)C(c1ccc(Cl)cc1)N(C(=O)c1csnn1)C1CC1 (stereo not given) 2.16%, COc1cccc(-c2cc(CNC(=O)[C@@H](Cc3ccccc3)NC(=O)[C@H]3O[C@@H](n4cnc(C(N)=O)n4)[C@H](O)[C@@H]3O)no2)c1 2.47%, O=S1(=O)c2c(cccc2N2CCCC2)O[C@H](COCc2ccccc2)CN1C1CC1 0.87%, Cn1nc(C(F)(F)F)c(C(=O)Nc2cccc(C(F)(F)F)c2)c1SCc1ccc(Cl)cc1 11%, CC(C)CCNC(=O)Cn1c(=O)oc2cc(S(=O)(=O)N3CC(C)CC(C)C3)ccc21 (stereo not given) 4.15%, Cc1ccc(C2NC(C(=O)O)CS2)cc1 (stereo not given) 6.54%, O=C(COC(=O)c1ncc(Cl)c(Cl)c1Cl)NNC(=O)c1ccccc1 4.83%, COc1ccc2[nH]c(=O)c(CN(Cc3nnnn3CCc3ccccc3)CC3CCCO3)cc2c1 (stereo not given) 11.8%, Cc1ccc2oc(=O)ccc2c1 0.04%, CC(C)C(=O)Nc1nnc(SCC(=O)N2C(C)CCCC2C)s1 (stereo not given) 2.6%, Cc1c(C(=O)NCc2ccccc2)cnn1-c1ccccc1 2.79%, Nc1[nH]c(C(=O)c2ccc(Br)cc2)c(-c2ccc3c(c2)OCO3)c1C(=O)NCCc1c[nH]c2ccccc12 6.41%, CCCCNc1cccc2c1S(=O)(=O)N[C@@H](C)CO2 -1.01%, COc1ccc(N2C(=O)CC(Nc3ccc(F)cc3)C2=O)c([N+](=O)[O-])c1 (stereo not given) 2.14%, COc1ccc(NC(=O)N(C)C[C@@H]2OCCCC[C@@H](C)Oc3ccc(NC(=O)NC4CCCCC4)cc3C(=O)N([C@H](C)CO)C[C@@H]2C)cc1 0.43%, Cc1cc(OCCCC(=O)NCCN2C(=O)S/C(=C\c3cccnc3)C2=O)ccc1Cl 16.7%, COc1ccccc1OC(C)C(=O)Nc1ccc(S(=O)(=O)Nc2nccs2)cc1 (stereo not given) 3.3%

activation, active:
COc1ccc(CNC(=O)COC(=O)C2=Cc3ccccc3OC2)cc1 43.4%, Cc1ccccc1NC(=S)NC(=O)Cc1ccc(Cl)cc1 82.3%, CC(Oc1ccc2ccccc2c1)C(=O)NNC(=S)NC(=O)c1ccco1 (stereo not given) 98.9%, O=Cc1c(NCCc2cccc(F)c2)c2ccccc2[nH]c1=O 72.1%, O=C(CCCN=C1NS(=O)(=O)c2ccccc21)OCC(=O)c1ccc(F)c(F)c1 86.8%, Nc1c(C(=O)c2cccs2)sc2nsc(SCCN3CCCCC3)c12 95.1%, Fc1ccc(NC(=S)N2CCc3[nH]c4ccccc4c3C2)cc1 51.5%, COc1ccc(C(=O)NNC(=S)NC(=O)c2ccccc2)cc1 130%, CCn1nccc1C(=O)Nc1ccc(S(=O)(=O)NC23CC4CC(CC(C4)C2)C3)cc1 42.5%, CN(C(=O)CN(CCO)CC(=O)N(C)C(C)(C)Cc1ccccc1)C(C)(C)Cc1ccccc1 125%, COc1ccc(CCNCc2c(-c3ccccc3)n(C)c3ccccc23)cc1 37.6%, CCCCc1c(-c2ccc(Br)cc2)ncn1CCc1ccccc1OC 48%, O=C(COC(=O)Cc1ccccc1F)NCCc1ccccc1 47.4%, O=C(N/N=C/c1cc(Cl)cc([N+](=O)[O-])c1O)C(O)(c1ccccc1)c1ccccc1 42.4%, O=C(NNC(=S)NC(=O)c1cn(-c2ccccc2)nc1-c1ccccc1)c1ccncc1 118%
